Test results taken from ChEMBL document CHEMBL1130179, “DNA gyrase inhibitory and antimicrobial activities of some diphenic acid monohydroxamides” (J Med Chem, 1997).
In brackets after ≈: the same amount, converted by molar mass. Peptide text beside a SMILES is read from it.

How the values were obtained:
Escherichia coli [1] = test: Minimum inhibitory concentration of compound against Escherichia coli; format: functional
Method in brief: (§1)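 Broth microdilution in Mueller Hinton broth for Gram-negatives, 2-fold series 0.015–1000 µg/mL, inoculum about 5 × 10^5 CFU/mL. Incubated overnight at 35 °C; MIC = lowest well with no visible growth. Some tests included polymyxin B nonapeptide at a level with no antibacterial activity of its own, compared with PMBN-free controls.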

Escherichia coli [2] = test: Minimum inhibitory concentration of compound against KL-16 Escherichia coli strain; format: functional; method in brief: as §1
[3] = system: Staphylococcus epidermidis; test: Minimum inhibitory concentration of compound against OC2603 Staphylococcus epidermidis strain; format: functional
Method in brief: (§2)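 Broth microdilution in Luria broth for Gram-positives, 2-fold series 0.015–1000 µg/mL, inoculum about 5 × 10^5 CFU/mL. Incubated overnight at 35 °C; MIC = lowest well concentration with no visible growth.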

Staphylococcus aureus = test: Minimum inhibitory concentration of compound against OC6538 Staphylococcus aureus strain; format: functional; method in brief: as §2
[4] = system: DNA gyrase (Escherichia coli); test: Inhibition of cleavable complex ability of DNA gyrase in Escherichia coli
Escherichia coli [5] = test: Minimum inhibitory concentration of compound against Escherichia coli KL-16 strain; format: functional; method in brief: as §1

Row | SMILES | MIC (Escherichia coli [1]) [µg/mL] | MIC (Escherichia coli [2]) [µg/mL] | MIC [3] [µg/mL] | MIC (Staphylococcus aureus) [µg/mL] | CC50 [4] [µg/mL] | MIC (Escherichia coli [5]) [µg/mL]
1 | CC(c1ccc2c(ccc3ccccc32)c1)N(O)C(=O)c1ccccc1-c1ccccc1C(=O)O (stereo not drawn) | 31.2 (≈ 67.6 µM) | > 1000 | 31.2 (≈ 67.7 µM) | 31.2 (≈ 67.7 µM) | 97.7 (≈ 212 µM) | 
2 | CC(c1ccc2c(c1)Nc1ccccc1S2)N(O)C(=O)c1ccccc1-c1ccccc1C(=O)O (stereo not drawn) | > 1000 | > 1000 | 62.5 (≈ 130 µM) | 62.5 (≈ 130 µM) | 750 (≈ 1550 µM) | 
3 | CC(C)C[C@@H]1NC(=O)[C@@H](Cc2ccccc2)NC(=O)[C@H](CCN)NC(=O)[C@@H](NC(=O)[C@H](CCN)NC(=O)[C@@H](N)[C@@H](C)O)CCNC(=O)[C@H]([C@@H](C)O)NC(=O)[C@H](CCN)NC(=O)[C@H](CCN)NC1=O (HELM PEPTIDE1{T.[Dab].[Dab].[Dab].[dF].L.[Dab].[Dab].T}$PEPTIDE1,PEPTIDE1,3:R3-9:R2$$$V2.0) | 500 (≈ 519 µM) |  |  |  |  | > 500
4 | CC(c1ccc(N2CCN(c3ccccc3)CC2)cc1)N(O)C(=O)c1ccccc1-c1ccccc1C(=O)O (stereo not drawn) | > 1000 | > 1000 | 500 (≈ 959 µM) | 500 (≈ 959 µM) |  | 
5 | CC(c1ccc2oc(-c3ccccc3)cc2c1)N(O)C(=O)c1ccccc1-c1ccccc1C(=O)O (stereo not drawn) | > 1000 | > 1000 | 15.6 (≈ 32.7 µM) | 15.6 (≈ 32.7 µM) | 62.5 (≈ 131 µM) | 
6 | COc1cc(C(C)N(O)C(=O)c2ccccc2-c2ccccc2C(=O)O)cc(OC)c1OC (stereo not drawn) | > 1000 | > 1000 | 1000 (≈ 2210 µM) | 1000 (≈ 2210 µM) |  | 
7 | CC(c1ccccc1)N(O)C(=O)c1ccccc1-c1ccccc1C(=O)O (stereo not drawn) | 1000 (≈ 2770 µM) | > 1000 | 1000 (≈ 2770 µM) | 1000 (≈ 2770 µM) |  | 
8 | CCn1cc(C(=O)O)c(=O)c2ccc(C)nc21 [NALIDIXIC ACID] | 1 (≈ 4.31 µM) | 8 (≈ 34.4 µM) | 250 (≈ 1080 µM) | 500 (≈ 2150 µM) |  | 
